# Laboratory results reported in ChEMBL document CHEMBL1125605 (1991).
# Assays:
# Type in all cases: functional
# [1] = tested on: HEL; experiment: Concentration required to inhibit VZV (oka) induced cytopathogenicity in HEL cells by 50%.; details: Homo sapiens
# [2] = tested on: E6SM; experiment: Concentration required to inhibit HSV-1 (McIntyre) induced cytopathogenicity in E6SM cells by 50%.; details: Homo sapiens
# [3] = tested on: HEL; experiment: Concentration required to cause 50% reduction in HEL cell growth.; details: Homo sapiens; read-out: MIC
# How it was run: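 Cytotoxicity was measured as inhibition of growth of HEL human embryonic lung fibroblasts. The value is the compound concentration that reduced cell growth by 50%.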
# [4] = tested on: E6SM; experiment: Concentration required to inhibit HSV-2(G) induced cytopathogenicity in E6SM cells by 50%.; details: Homo sapiens
# [5] = tested on: HEL; experiment: Concentration required to inhibit VZV (YS) induced cytopathogenicity in HEL cells by 50%.; details: Homo sapiens
# [6] = tested on: HEL; experiment: Concentration required to inhibit CMV (AD-169) induced cytopathogenicity in HEL cells by 50%.; details: Homo sapiens
# [7] = tested on: E6SM; experiment: Concentration required to inhibit HSV-1 (F) induced cytopathogenicity in E6SM cells by 50%.; details: Homo sapiens
# [8] = tested on: E6SM; experiment: Concentration required to inhibit HSV-1 (KOS) induced cytopathogenicity in E6SM cells by 50%.; details: Homo sapiens
# [9] = tested on: E6SM; experiment: oncentration required to inhibit VV induced cytopathogenicity in E6SM cells by 50%.; details: Homo sapiens
# [10] = tested on: E6SM; experiment: Concentration required to inhibit HSV-2(lyons) induced cytopathogenicity in E6SM cells by 50%.; details: Homo sapiens
# [11] = tested on: HEL; experiment: Concentration required to inhibit TK-VZV (YSR) induced cytopathogenicity in HEL cells by 50%.; details: Homo sapiens
# [12] = tested on: HEL; experiment: Concentration required to inhibit TK-VZV (07-1) induced cytopathogenicity in HEL cells by 50%.; details: Homo sapiens
# [13] = tested on: E6SM; experiment: Concentration required to inhibit HSV-2(196) induced cytopathogenicity in E6SM cells by 50%.; details: Homo sapiens
# [14] = tested on: HEL; experiment: Concentration required to inhibit CMV (Davis) induced cytopathogenicity in HEL cells by 50%.; details: Homo sapiens
# [15] = tested on: E6SM; experiment: Concentration required to inhibit TK-HSV-1 (B2006) induced cytopathogenicity in E6SM cells by 50%.; details: Homo sapiens
# [16] = tested on: E6SM; experiment: Concentration required to cause a microscopically detectable alteration of normal cell morphology in E6SM cells; details: Homo sapiens; read-out: MIC
# How it was run: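 Uninfected E6SM human embryonic skin-muscle fibroblasts were exposed to compound and examined under the microscope. The value is the minimum concentration that caused a detectable alteration of normal cell morphology.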
# [17] = tested on: E6SM; experiment: Concentration required to inhibit VSV induced cytopathogenicity in E6SM cells by 50%.; details: Homo sapiens
# How it was run: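 Antiviral assay in E6SM human embryonic skin-muscle fibroblasts, with cells infected by vesicular stomatitis virus (VSV) in microtiter plates. Virus-induced cytopathogenicity is assessed. The value is the compound concentration that reduces VSV-induced cytopathogenicity by 50%.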
# [18] = tested on: E6SM; experiment: Concentration required to inhibit TK-HSV-1 (VMW1837) induced cytopathogenicity in E6SM cells by 50%.; details: Homo sapiens
Structure (SMILES),MIC [1] [µg/mL],MIC [2] [µg/mL],CC50 (50% cell growth inhibitory concentration) [3] [µg/mL],MIC [4] [µg/mL],MIC [5] [µg/mL],MIC [6] [µg/mL],MIC [7] [µg/mL],MIC [8] [µg/mL],MIC [9] [µg/mL],MIC [10] [µg/mL],MIC [11] [µg/mL],MIC [12] [µg/mL],MIC [13] [µg/mL],MIC [14] [µg/mL],MIC [15] [µg/mL],minimum cytotoxic concentration (morphology alteration) [16] [µg/mL],MIC [17] [µg/mL],MIC [18] [µg/mL]
O=c1[nH]c(=O)n([C@H]2C[C@H](O)[C@@H](CO)O2)cc1-c1ccc(Br)o1,3,0.2,125,150,3,> 100,0.1,0.15,70,300,> 100,> 100,150,> 100,100,> 400,> 200,
O=c1[nH]c(=O)n([C@H]2C[C@H](O)[C@@H](CO)O2)cc1-c1cccs1,18,0.1,> 200,250,41,250,0.2,0.45,> 400,100,> 400,180,150,250,300,> 400,,150
Nc1nc(=O)n([C@H]2C[C@H](O)[C@@H](CO)O2)cc1-c1cccs1,3,0.07,45,45,4,60,0.4,1.3,20,20,30,8,20,40,> 100,> 200,,> 100
O=c1[nH]c(=O)n(C2O[C@H](CO)[C@@H](O)[C@@H]2O)cc1-c1cccs1 (stereo partly drawn),5.5,0.07,> 200,20,6.5,250,0.2,0.2,> 400,20,> 400,370,100,250,> 400,> 400,,> 400
O=c1[nH]c(=O)n([C@H]2C[C@H](O)[C@@H](CO)O2)cc1-c1ccc(Br)s1,0.03,0.02,155,150,0.03,> 100,0.07,0.03,70,150,> 40,> 40,> 200,> 100,150,> 400,,150
O=c1[nH]c(=O)n([C@H]2C[C@H](O)[C@@H](CO)O2)cc1/C=C/Br [BRIVUDINE],0.001,0.02,,20,0.001,250,0.02,0.02,0.07,10,> 40,> 40,> 400,250,20,> 400,400,4
O=c1[nH]c(=O)n([C@H]2C[C@H](O)[C@@H](CO)O2)cc1-c1ccc(Cl)o1,2.5,0.4,105,150,3,> 100,0.2,0.2,45,150,> 100,> 100,150,> 100,150,> 400,> 200,150
O=c1[nH]c(=O)n([C@H]2C[C@H](O)[C@@H](CO)O2)cc1-c1ccco1,4,0.2,100,200,7,> 400,0.2,0.2,,> 400,220,155,> 400,> 400,150,> 400,300,300
Cn1ccnc1-c1cn([C@H]2C[C@H](O)[C@@H](CO)O2)c(=O)[nH]c1=O,> 400,> 200,> 200,> 200,> 400,> 400,> 200,> 200,> 200,> 200,> 400,> 400,> 200,> 400,> 200,> 200,,> 200
O=c1[nH]c(=O)n([C@@H]2C[C@H](O)[C@@H](CO)O2)cc1-c1cccs1,75,,180,> 300,> 100,> 100,,> 200,> 200,100,80,85,150,,> 200,> 400,,150
O=c1[nH]c(=O)n([C@H]2C[C@H](O)[C@@H](CO)O2)cc1-c1ccc(Cl)s1,0.02,0.004,> 50,> 200,0.02,> 40,0.04,0.02,> 200,> 200,65,35,> 200,,> 200,> 400,,> 200
CC1[C@@H](O)[C@@H](CO)O[C@@H]1n1cc(I)c(=O)[nH]c1=O (stereo partly drawn),15,300,> 200,300,10,400,300,300,> 400,300,170,90,300,,300,> 400,300,150
O=c1[nH]c(=O)n([C@@H]2C[C@@H](O)[C@@H](CO)O2)cc1-c1ccco1,210,70,110,300,240,> 100,40,55,300,150,240,260,150,> 100,> 200,> 400,,70
